In ChEMBL document CHEMBL1147285, “A mammalian cell agar-diffusion assay for the detection of toxic compounds” (J Nat Prod, 1989):
Calls of active or inactive are those of the source. The calls are words filed in the database; no cut-off is given here. Numbered stars: 1 amine (or outer) side, 2 acyl side, 3 side chain; on linkers, the order of the positions; unused ones are H or OH. Bridge positions count the residues as written; N and C are the ends. Square brackets hold non-standard residues; d marks the D form. Peptide text beside a SMILES is read from it. I, II: the chains in the order shown. Actinocin(1to9) = Cc1c2oc3c(C)ccc(C(=O)[*:2])c3nc-2c(C(=O)[*:1])c(N)c1=O; NMeV = CN[C@H](C(=O)O)C(C)C; Sar = CNCC(=O)O

What was measured:
HT-29 [1] = assay: Antiproliferative activity against human HT-29 cells after 96 hrs by MTT assay; assay type: functional, cell-based; details: HT-29, 96 h
HT-29 [2] = assay: Antiproliferative activity against human HT-29 cells at 10 ug after 48 hrs by two-layer agar-diffusion method; assay type: functional, cell-based
In short: (§1)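 Compound (0.01-10 µg) spotted on Si gel pieces, air-dried, placed face down on 1.5% Noble agar in PBS-growth medium (20:80) for 60 min diffusion. After removal, cells (2 X 10^6/ml) in 0.3% low-temperature agarose overlaid; 48 h incubation. Cytotoxic zones shown by MTT (5 mg/ml in growth medium) over agarose; absence of zone scored as not detected.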

HT-29 [3] = assay: Antiproliferative activity against human HT-29 cells at 1 ug after 48 hrs by two-layer agar-diffusion method; assay type: functional; details: for zone of inhibition at 1 µg/disc: read-out: IZ; in short: as §1
HT-29 [4] = assay: Antiproliferative activity against human HT-29 cells at 0.1 ug after 48 hrs by two-layer agar-diffusion method; assay type: functional; details: for zone of inhibition at 0.1 µg/disc: read-out: IZ; in short: as §1
HT-29 [5] = assay: Antiproliferative activity against human HT-29 cells at 0.01 ug after 48 hrs by two-layer agar-diffusion method; assay type: functional; details: for zone of inhibition at 0.01 µg/disc: read-out: IZ; in short: as §1
P388 [6] = assay: Antiproliferative activity against mouse P388 cells after 48 hrs by MTT assay; assay type: functional, cell-based; details: P388, 48 h
In short: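 Uncloned P-388 in RPMI 1640 + 10% horse serum, gentamicin 50 µg/ml; 200-µl cultures at 1 X 10' cells/ml with or without drug, 48 h exposure. MTT (5 mg/ml in medium, 75 µl) added for 90 min, formazan read at 570 nm; absorbance normalized to untreated wells; IC50 by linear regression of logit-transformed data.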

P388 [7] = assay: Antiproliferative activity against mouse P388 cells at 1 ug after 48 hrs by two-layer agar-diffusion method; assay type: functional; details: read-out: IZ; in short: as §1
P388 [8] = assay: Antiproliferative activity against mouse P388 cells at 0.1 ug after 48 hrs by two-layer agar-diffusion method; assay type: functional; details: for zone of inhibition at 0.1 µg/disc: read-out: IZ; in short: as §1
P388 [9] = assay: Antiproliferative activity against mouse P388 cells at 0.01 ug after 48 hrs by two-layer agar-diffusion method; assay type: functional; details: for zone of inhibition at 0.01 µg/disc: read-out: IZ; in short: as §1
P388 [10] = assay: Antiproliferative activity against mouse P388 cells at 5 ug after 48 hrs by two-layer agar-diffusion method; assay type: functional; details: read-out: IZ; in short: as §1
HT-29 [11] = assay: Antiproliferative activity against human HT-29 cells at 5 ug after 48 hrs by two-layer agar-diffusion method; assay type: functional; details: read-out: IZ; in short: as §1

Compound	IC50 (HT-29 [1])	Activity (HT-29 [2])	Activity (HT-29 [3])	Activity (HT-29 [4])	Activity (HT-29 [5])	IC50 (P388 [6])	zone of inhibition at 1 µg/disc (P388 [7]) [mm]	zone of inhibition at 0.1 µg/disc (P388 [8]) [mm]	Activity (P388 [9])	zone of inhibition at 1 µg/disc (HT-29 [3]) [mm]	zone of inhibition at 0.1 µg/disc (HT-29 [4]) [mm]	zone of inhibition at 0.01 µg/disc (HT-29 [5]) [mm]	zone of inhibition at 0.01 µg/disc (P388 [9]) [mm]	zone of inhibition at 5 µg/disc (P388 [10]) [mm]	zone of inhibition at 5 µg/disc (HT-29 [11]) [mm]	Activity (P388 [8])
COc1cc(NS(C)(=O)=O)ccc1Nc1c2ccccc2nc2ccccc12 [AMSACRINE]	559 nM	inactive	inactive	inactive	inactive	229 nM	20	10	inactive	–	–	–	–	–	–	–
Nc1ncn([C@@H]2O[C@H](CO)[C@@H](O)[C@H]2O)c(=O)n1 [AZACITIDINE]	3800 nM	–	–	inactive	inactive	5000 nM	30	12.5	inactive	20	–	–	–	–	–	–
COc1cc2c(c(OC)c1OC)-c1ccc(OC)c(=O)cc1[C@@H](NC(C)=O)CC2 [COLCHICINE]	–	–	–	–	–	24 nM	> 40	40	–	> 40	40	25	17.5	–	–	–
C=C1C(=O)O[C@H]2C[C@@H]1C(OC(C)=O)C/C(C)=C/CC/C(C)=C/CC[C@@]2(C)O (stereo partly drawn) [CRASSIN ACETATE]	0.26 µg/mL	–	–	–	–	1 µg/mL	9	–	–	–	–	–	–	20	17	–
Nc1ccn([C@@H]2O[C@H](CO)[C@@H](O)[C@@H]2O)c(=O)n1 [CYTARABINE]	66 nM	inactive	inactive	inactive	inactive	1230 nM	> 40	20	–	–	–	–	10	–	–	–
Cc1c2oc3c(C)ccc(C(=O)N[C@@H]4C(=O)N[C@H](C(C)C)C(=O)N5CCC[C@H]5C(=O)N(C)CC(=O)N(C)[C@@H](C(C)C)C(=O)O[C@@H]4C)c3nc-2c(C(=O)N[C@@H]2C(=O)N[C@H](C(C)C)C(=O)N3CCC[C@H]3C(=O)N(C)CC(=O)N(C)[C@@H](C(C)C)C(=O)O[C@@H]2C)c(N)c1=O [DACTINOMYCIN] (I: T[dV]P[Sar][NMeV] / II: T[dV]P[Sar][NMeV]; ester I:1-I:C, II:1-II:C; linker I:N-II:N via Actinocin(1to9))	223 nM	inactive	inactive	inactive	inactive	0.2 nM	5	–	inactive	–	–	–	–	–	–	inactive
COc1cccc2c1C(=O)c1c(O)c3c(c(O)c1C2=O)C[C@@](O)(C(C)=O)C[C@@H]3O[C@H]1C[C@H](N)[C@H](O)[C@H](C)O1 [DAUNORUBICIN]	133 nM	–	–	inactive	inactive	28 nM	20	12.5	–	5	–	–	10	–	–	–
COc1cccc2c1C(=O)c1c(O)c3c(c(O)c1C2=O)C[C@@](O)(C(=O)CO)C[C@@H]3O[C@H]1C[C@H](N)[C@H](O)[C@H](C)O1 [DOXORUBICIN]	37 nM	–	–	inactive	inactive	74 nM	25	17.5	–	5	–	–	5	–	–	–
CC[C@H]1CN2CCc3cc(OC)c(OC)cc3[C@@H]2C[C@@H]1C[C@H]1NCCc2cc(OC)c(OC)cc21 [EMETINE]	33 nM	–	–	–	inactive	7 nM	> 40	40	–	35	25	–	20	–	–	–
O=c1[nH]cc(F)c(=O)[nH]1 [FLUOROURACIL]	690 nM	inactive	inactive	inactive	inactive	609 nM	> 40	15	inactive	–	–	–	–	–	–	–
CN(Cc1cnc2nc(N)nc(N)c2n1)c1ccc(C(=O)N[C@@H](CCC(=O)O)C(=O)O)cc1 [METHOTREXATE]	4400 nM	inactive	inactive	inactive	inactive	66 nM	40	27.5	inactive	–	–	–	–	–	–	–
CO[C@@]12[C@H](COC(N)=O)C3=C(C(=O)C(C)=C(N)C3=O)N1C[C@@H]1N[C@@H]12 [MITOMYCIN]	99 nM	–	–	inactive	inactive	3000 nM	25	5	inactive	10	–	–	–	–	–	–
CO[C@H](C(=O)[C@@H](O)[C@@H](C)O)[C@@H]1Cc2cc3cc(O[C@H]4C[C@@H](O[C@@H]5C[C@@H](O)[C@H](O)[C@@H](C)O5)[C@H](O)[C@@H](C)O4)c(C)c(O)c3c(O)c2C(=O)[C@H]1O[C@H]1C[C@@H](O[C@@H]2C[C@@H](O)[C@@H](O[C@@H]3C[C@](C)(O)[C@H](O)[C@@H](C)O3)[C@@H](C)O2)[C@H](O)[C@@H](C)O1 [PLICAMYCIN]	33 nM	–	–	–	inactive	111 nM	30	15	inactive	25	15	–	–	–	–	–
COc1cc([C@@H]2c3cc4c(cc3[C@H](O)[C@H]3COC(=O)[C@H]23)OCO4)cc(OC)c1OC [PODOFILOX]	11 nM	–	–	–	–	5.9 nM	40	32.5	–	> 40	> 40	25	12.5	–	–	–
Nc1nc2[nH]cnc2c(=S)[nH]1 [THIOGUANINE]	1240 nM	inactive	inactive	inactive	inactive	300 nM	> 40	> 40	–	–	–	–	> 40	–	–	–
CC[C@]1(O)C[C@@H]2CN(CCc3c([nH]c4ccccc34)[C@@](C(=O)OC)(c3cc4c(cc3OC)N(C)[C@H]3[C@@](O)(C(=O)OC)[C@H](OC(C)=O)[C@]5(CC)C=CCN6CC[C@]43[C@@H]65)C2)C1 [VINBLASTINE]	4 nM	–	–	–	–	0.7 nM	> 40	32.5	–	40	25	10	12.5	–	–	–
CC[C@]1(O)C[C@H]2CN(CCc3c([nH]c4ccccc34)[C@@](C(=O)OC)(c3cc4c(cc3OC)N(C=O)[C@H]3[C@@](O)(C(=O)OC)[C@H](OC(C)=O)[C@]5(CC)C=CCN6CC[C@]43[C@@H]65)C2)C1 [VINCRISTINE]	7 nM	–	–	–	inactive	1.2 nM	> 40	32.5	–	30	15	–	12.5	–	–	–
